The record followed here is ChEMBL document CHEMBL1122546, “A potent multisubstrate analogue inhibitor of human thymidylate synthetase” (J Med Chem, 1984).

In assay [1] the target is T1, Thymidylate synthase (Homo sapiens, UniProt P04818). In words: Inhibitory activity against human thymidylate synthase with variable concentration of N5, 10-CH2-H4PteGlu and fixed dUMP (100 uM). The procedure, abridged: (§1)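 HeLa-S3 TS purified on methotrexate–Sephadex. Tritium release from [5-3H]dUMP with dUMP fixed at 100 μM and CH2-H4PteGlu varied, in 150 mM Tris-HCl pH 7.5 with DTT, NaF, formaldehyde, BSA and sucrose. Reactions ran at 37 °C for 60 min, were stopped with TCA, treated with charcoal, and the supernatant counted. Apparent Ki from replots of double-reciprocal slopes (competitive) or intercepts (noncompetitive) against inhibitor concentration.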
T1 sequence (P04818 whole entry): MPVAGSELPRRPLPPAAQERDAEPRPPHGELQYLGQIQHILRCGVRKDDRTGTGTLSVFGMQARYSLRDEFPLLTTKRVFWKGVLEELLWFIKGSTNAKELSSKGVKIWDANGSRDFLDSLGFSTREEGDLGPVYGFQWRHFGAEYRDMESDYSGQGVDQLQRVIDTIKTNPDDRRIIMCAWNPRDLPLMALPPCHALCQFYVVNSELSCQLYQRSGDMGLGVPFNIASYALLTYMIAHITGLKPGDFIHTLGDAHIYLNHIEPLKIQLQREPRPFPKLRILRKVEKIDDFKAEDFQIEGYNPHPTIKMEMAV

Assay [2] concerns the target T1, Thymidylate synthase. In words: Inhibitory activity against human thymidylate synthase with variable concentration of dUMP and fixed N5,10-CH2-H4PteGlu (200 uM).
Assay [3] in a line: Apparent Ki value for the inhibition of human thymidylate synthase in the presence of variable conc. of N5,10-CH2-H4PteGlu. The method in brief:
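Thymidylate synthase purified from HeLa-S3 cells by methotrexate–Sephadex chromatography. Tritium-release assay, 37 °C for 60 min, at pH 7.5 (Tris-HCl) with DTT, NaF, formaldehyde, BSA and sucrose. dUMP (with [5-3H]dUMP, 10:1) fixed at 100 μM; CH2-H4PteGlu varied. Inhibitor tested at several concentrations. Lineweaver–Burk plots; slopes (competitive) or intercepts (noncompetitive) replotted against inhibitor concentration.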

Assay [4] in a line: Apparent Ki value for the inhibition of human thymidylate synthase in the presence of variable conc. of dUMP. The method in brief:
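Enzyme is HeLa-S3 thymidylate synthase, purified on methotrexate–Sephadex. Tritium release from [5-3H]dUMP (10:1 with dUMP), with dUMP varied and CH2-H4PteGlu fixed at 200 μM. Tris-HCl pH 7.5 buffer with DTT, NaF, formaldehyde, BSA and sucrose; 37 °C, 60 min. Inhibitor at several concentrations; double-reciprocal slopes or intercepts replotted against inhibitor concentration.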

Assay [5] in a line: Apparent Ki value for the inhibition of human thymidylate synthase in the presence of variable conc. of N5,10-CH2-H4PteGlu; Ki/Km. The method in brief:
as §1

Assay [6] is described as follows: Apparent Ki value for the inhibition of human thymidylate synthase in the presence of variable conc. of dUMP; Ki/Km.
Assay [7] has as its target T1, Thymidylate synthase. Put plainly: Km of dUMP for human thymidylate synthase with variable concentration of dUMP and fixed N5,10-CH2-H4PteGlu (200 uM).

As a reminder, the Ki is a measure of affinity in units of concentration, obtained from inhibition or displacement. Turning to `Nc1nc2c(c(=O)[nH]1)N(Cc1cn([C@H]3C[C@H](O)[C@@H](COP(O)O)O3)c(=O)[nH]c1=O)C(CNc1ccc(C(=O)NC(CCC(=O)O)C(=O)O)cc1)CC2` (some centres not stated), the Ki is 0.25 µM at Thymidylate synthase [1] and 0.058 µM on Thymidylate synthase [2]. The Ratio amounted to 0.005 in assay [3] and 0.02 in assay [4].
Consider `COP(=O)(O)OC[C@H]1O[C@@H](n2cc(CN3c4c(nc(N)[nH]c4=O)CCC3CNc3ccc(C(=O)NC(CCC(=O)O)C(=O)O)cc3)c(=O)[nH]c2=O)C[C@@H]1O` (some centres not stated), for which the Ki at Thymidylate synthase [1] is 700 µM; at Thymidylate synthase [2], 120 µM. The Ratio in assay [5] was found to be 14; in assay [6], 40.
Usually Km stands for the substrate concentration at which the rate is half of its maximum. On to `O=c1ccn([C@H]2C[C@H](O)[C@@H](COP(=O)(O)O)O2)c(=O)[nH]1` [DEOXYURIDINE MONOPHOSPHATE], for which the Km at Thymidylate synthase [7] amounted to 3 µM.
For `CCOC(=O)CCC(NC(=O)c1ccc(N(CC2CCc3nc(N)[nH]c(=O)c3N2)N=O)cc1)C(=O)OCC` (configuration not stated), the figures for the Ki at Thymidylate synthase [1] and at Thymidylate synthase [2] were 150 µM and 240 µM, respectively.
For the molecule `CCOC(=O)CCC(NC(=O)c1ccc(N(CC2CCc3nc(N)nc(O)c3N2)N=O)cc1)C(=O)OCC` (configuration not stated), the Ratio in assay [3] came out at 3; in assay [4] it was 80.
Take `Nc1nc2c(c(=O)[nH]1)N(Cc1cn([C@H]3C[C@H](O)[C@@H](CO)O3)c(=O)[nH]c1=O)C(CNc1ccc(C(=O)NC(CCC(=O)O)C(=O)O)cc1)CC2` (some centres not stated): the inhibition constant (Ki) on Thymidylate synthase [1] came to 240 µM; at Thymidylate synthase [2] it was 150 µM. Moreover, the Ratio in assay [5] was determined as 4.8; in assay [6], 50.
